Test results taken from ChEMBL document CHEMBL2040790 (Bioorg Med Chem Lett, 2012).
Activity calls are given as the source filed them. The rule behind the calls is not given here.

Columns and labels:
Vaccinia virus [1] = experiment: Antiviral activity against Vaccinia virus; format: functional, organism-based; details: Orthopoxvirus vaccinia
La Crosse virus [2] = experiment: Antiviral activity against La Crosse virus infected in african green monkey Vero cells assessed as inhibition of virus-induced cytopathic effect by fluorometric analysis; format: functional, organism-based
La Crosse virus [3] = experiment: Antiviral activity against La Crosse virus infected in african green monkey Vero cells assessed as inhibition of virus-induced cytopathic effect at 25 uM during single experiment set up by fluorometric analysis; format: functional, organism-based
[4] = Solubility of the compound in simulated gastric fluid; format: physicochemical; details: simulated gi fluid; BLD = below limit of detection
Vaccinia virus [5] = experiment: Antiviral activity against Vaccinia virus at 25 uM during single experiment set up; format: functional, organism-based; details: Orthopoxvirus vaccinia
Vero = experiment: Cytotoxicity against african green monkey Vero cells; format: cell-based; details: chlorocebus sabaeus
La Crosse virus [6] = experiment: Antiviral activity against La Crosse virus infected in african green monkey Vero cells assessed as inhibition of virus-induced cytopathic effect at 5 uM after 4 days by spectrophotometric analysis; format: functional, organism-based
Procedure, shortened: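 Primary screen run at one fixed concentration of 5 μM. Compounds active at that level were then carried into dose-response testing (0.009–25 μM) against RVFV and LACV.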

Rift Valley fever virus = experiment: Antiviral activity against Rift Valley fever virus at 5 uM; format: functional, organism-based
Procedure, shortened: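 Single-concentration primary screen at 5 μM. Molecules active there and bearing viable scaffolds were then taken into concentration-response testing over 0.009–25 μM.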

SMILES | EC50 (Vaccinia virus [1]) | EC50 (La Crosse virus [2]) | also measured
CC(C)(C)c1ccc(C(=O)NC(=S)Nc2ccccc2)cc1 | 5.57 µM | 5.01 µM | Activity (La Crosse virus [3]): inactive
CN(C)c1ccc(NC(=S)NC(=O)c2ccc(C(C)(C)C)cc2)c(Cl)c1.Cl | 3.26 µM | 1.55 µM | solubility [4]: BLD
Cc1ccc(Cl)c(NC(=S)NC(=O)c2ccc(C(C)(C)C)cc2)c1 | 0.66 µM | 1.67 µM | Activity (La Crosse virus [3]): inactive
Cc1cc(C)cc(NC(=S)NC(=O)c2ccc(C(C)(C)C)cc2)c1 | 3.48 µM | 4.43 µM | Activity (La Crosse virus [3]): inactive
CC(C)(C)c1ccc(C(=O)NC(=S)Nc2ccc(N3CCOCC3)cc2)cc1 | > 25 µM | > 25 µM | Activity (Vaccinia virus [5]): inactive; Activity (La Crosse virus [3]): inactive; Activity (Vero): Toxic
CC(C)(C)c1ccc(C(=O)NC(=S)Nc2ccc(CN3CCOCC3)cc2)cc1 | > 25 µM | > 25 µM | Activity (Vaccinia virus [5]): inactive; Activity (La Crosse virus [3]): inactive; Activity (Vero): Toxic
CC(C)(C)c1ccc(C(=O)NC(=S)Nc2ccc(N3CCCCC3)cc2)cc1 | > 25 µM | > 25 µM | Activity (Vaccinia virus [5]): inactive; Activity (La Crosse virus [3]): inactive; Activity (Vero): Toxic
COc1cc(N/C(=N/C(=O)c2ccc(C(C)(C)C)cc2)SCCN(C)C)ccc1NC(=O)c1ccccc1Cl | > 25 µM | > 25 µM | –
CC(C)(C)c1ccc(C(=O)NC(=S)Nc2ccc(NC(=O)c3ccccc3Cl)c(N)c2)cc1 | 0.06 µM | 0.05 µM | –
CC(C)(C)c1ccc(C(=O)NC(=S)Nc2cccnc2)cc1 | > 25 µM | > 25 µM | –
CC(C)(C)c1ccc(C(=O)NC(=S)Nc2ccccc2Cl)cc1 | 0.35 µM | 0.28 µM | Activity (La Crosse virus [6]): Active; Activity (Rift Valley fever virus): Active
COc1cc(NC(=S)NC(=O)c2ccc(C(C)(C)C)cc2)ccc1NC(=O)c1ccc2nc[nH]c2c1 | > 25 µM | > 25 µM | –
COc1cc(NC(=S)NC(=O)c2ccc(C(C)(C)C)cc2)ccc1NC(=S)c1ccccc1Cl | 0.99 µM | 0.64 µM | –
Cc1cccc(NC(=S)NC(=O)c2ccc(C(C)(C)C)cc2)c1C | 1.83 µM | 2.59 µM | –
CCN(C(=S)NC(=O)c1ccc(C(C)(C)C)cc1)c1ccc(NC(=O)c2ccccc2Cl)c(OC)c1 | 10.1 µM | > 25 µM | –
CC(C)(C)c1ccc(C(=O)NC(=S)Nc2cccc(CN)c2)cc1 | > 25 µM | > 25 µM | –
COc1ccccc1NC(=S)NC(=O)c1ccc(C(C)(C)C)cc1 | 1.39 µM | 1.15 µM | –
CC(C)(C)c1ccc(C(=O)NC(=S)Nc2ccc(N)cc2)cc1 | 4.41 µM | 2.27 µM | Activity (Vaccinia virus [5]): inactive
COc1cc(NC(=S)NC(=O)c2ccc(C(C)(C)C)cc2)ccc1NC(=O)c1ncc[nH]1 | > 25 µM | > 25 µM | –
CNc1cccc(C(=O)Nc2ccc(NC(=S)NC(=O)c3ccc(C(C)(C)C)cc3)cc2OC)c1.Cl | 1.63 µM | > 25 µM | Activity (Vero): Toxic
CC(C)(C)c1ccc(C(=O)NC(=S)Nc2ccc(Cl)cc2)cc1 | > 25 µM | > 25 µM | –
CC(C)(C)c1ccc(C(=O)NC(=S)Nc2cc(C(C)(C)C)ccc2O)cc1 | 0.98 µM | 3.42 µM | Activity (Vero): Toxic
CC(C)(C)c1ccc(C(=O)NC(=S)Nc2ccc([N+](=O)[O-])cc2)cc1 | 4.08 µM | > 25 µM | –

SMILES | EC50 (Vaccinia virus [1]) | EC50 (La Crosse virus [2]) | also measured
Cc1c(Cl)cccc1NC(=S)NC(=O)c1ccc(C(C)(C)C)cc1 | 6.47 µM | 0.919 µM | Activity (Vaccinia virus [5]): inactive; Activity (La Crosse virus [3]): inactive
COc1cc(NC(=S)NC(=O)c2ccc(C(C)(C)C)cc2)ccc1NC(=O)c1ccccc1N | 2.61 µM | > 25 µM | –
COc1cc(N/C(=N/C(=O)c2ccc(C(C)(C)C)cc2)SCC(=O)OC(C)(C)C)ccc1NC(=O)c1ccccc1Cl | > 25 µM | > 25 µM | –
CC(C)(C)c1ccc(C(=O)NC(=S)NC2CCCCC2)cc1 | 4.92 µM | 3.71 µM | –
Cc1ccc(NC(=S)NC(=O)c2ccc(C(C)(C)C)cc2)c(C)c1 | 1.06 µM | 0.88 µM | –
CC(=O)N1CCN(c2ccc(NC(=S)NC(=O)c3ccc(C(C)(C)C)cc3)cc2)CC1 | > 25 µM | > 25 µM | Activity (Vaccinia virus [5]): inactive; Activity (La Crosse virus [3]): inactive; Activity (Vero): Toxic
CC(C)(C)c1ccc(C(=O)NC(=S)Nc2ccc(NC(=O)c3ccccc3Cl)c(O)c2)cc1 | 0.23 µM | 0.21 µM | –
CC(C)(C)c1ccc(C(=O)NC(=S)Nc2cccc(N)c2)cc1 | 2.72 µM | 2.19 µM | Activity (Vaccinia virus [5]): inactive
COc1cccc(NC(=S)NC(=O)c2ccc(C(C)(C)C)cc2)c1 | 4.07 µM | > 25 µM | –
COc1cc(NC(=S)NC(=O)c2ccc(C(C)(C)C)cc2)ccc1NC(=O)c1cccc(N)c1 | > 25 µM | > 25 µM | –
Cc1ccc(NC(=S)NC(=O)c2ccc(C(C)(C)C)cc2)cc1C | 3.93 µM | 1.23 µM | –
CC(C)(C)c1ccc(C(=O)NC(=S)Nc2cc(OC(F)(F)F)ccc2Cl)cc1 | 1.9 µM | > 25 µM | –
COc1ccc(-c2csc(NC(=S)NC(=O)c3ccc(C(C)(C)C)cc3)n2)cc1OC | > 25 µM | > 25 µM | –
Cc1cccc(NC(=S)NC(=O)c2ccc(C(C)(C)C)cc2)c1 | 1.01 µM | 1.33 µM | –
COc1cc(NC(=S)NC(=O)c2ccc(C(C)(C)C)cc2)ccc1NC(=O)c1ncccn1 | > 25 µM | > 25 µM | –
COC(=O)c1cnc(NC(=S)NC(=O)c2ccc(C(C)(C)C)cc2)s1 | > 25 µM | > 25 µM | –
Cc1ccc(C)c(NC(=S)NC(=O)c2ccc(C(C)(C)C)cc2)c1 | 2.86 µM | > 25 µM | –
CNc1ccc(C(=O)Nc2ccc(NC(=S)NC(=O)c3ccc(C(C)(C)C)cc3)cc2OC)cc1.Cl | 0.81 µM | > 25 µM | Activity (Vaccinia virus [5]): inactive; Activity (Vero): Toxic
Cc1ccc(NC(=S)NC(=O)c2ccc(C(C)(C)C)cc2)cc1 | 1.91 µM | 4.86 µM | –
COc1cc(NC(=S)NC(=O)c2ccc(C(C)(C)C)cc2)ccc1NC(=O)CCN(C)C | > 25 µM | > 25 µM | –
Cc1ccccc1NC(=S)NC(=O)c1ccc(C(C)(C)C)cc1 | 0.83 µM | 0.63 µM | –
CC(C)(C)c1ccc(C(=O)NC(=S)Nc2nc(-c3cccc([N+](=O)[O-])c3)cs2)cc1 | > 25 µM | > 25 µM | –
CCS/C(=N\C(=O)c1ccc(C(C)(C)C)cc1)Nc1ccc(NC(=O)c2ccccc2Cl)c(OC)c1 | 0.23 µM | 0.3 µM | –

SMILES | EC50 (Vaccinia virus [1]) | EC50 (La Crosse virus [2]) | also measured
COc1cc(NC(=S)NC(=O)c2ccc(C(C)(C)C)cc2)ccc1NC(=N)c1ccccc1Cl | 1.75 µM | 2.06 µM | –
COc1cc(NC(=S)NC(=O)c2ccc(C(C)(C)C)cc2)ccc1NC(=O)c1c[nH]cn1 | > 25 µM | > 25 µM | –
COc1cc(NC(=S)NC(=O)c2ccc(C(C)(C)C)cc2)ccc1NC(=O)c1ccc(C(=O)O)cc1 | > 25 µM | > 25 µM | Activity (Vaccinia virus [5]): inactive; Activity (La Crosse virus [3]): inactive
COc1cc(NC(=S)NC(=O)c2ccc(C(C)(C)C)cc2)ccc1NC(=O)c1cccc(C(=O)O)c1 | > 25 µM | – | Activity (Vaccinia virus [5]): inactive; Activity (La Crosse virus [3]): inactive
CC(C)(C)c1ccc(C(=O)NC(=S)Nc2ccc(Nc3cccnc3)cc2)cc1 | 24.5 µM | > 25 µM | –
CCS/C(=N\C(=O)c1ccc(C(C)(C)C)cc1)Nc1ccccc1Cl | 1.91 µM | 0.51 µM | –
Cc1ccc(O)c(NC(=S)NC(=O)c2ccc(C(C)(C)C)cc2)c1 | > 25 µM | > 25 µM | Activity (Vero): Toxic
CC(C)(C)c1ccc(C(=O)NC(=S)Nc2ccc(NC(=O)c3ccccc3)cc2)cc1 | 0.17 µM | 0.15 µM | Activity (Vaccinia virus [5]): inactive; Activity (La Crosse virus [3]): inactive
COc1cc(NC(=S)NC(=O)c2ccc(C(C)(C)C)cc2)ccc1NC(=N)N | > 25 µM | > 25 µM | –
CC(C)(C)c1ccc(C(=O)NC(=S)Nc2cc(Cl)ccc2Cl)cc1 | 2.42 µM | 2.45 µM | Activity (Vaccinia virus [5]): inactive; Activity (La Crosse virus [3]): inactive
CC(C)(C)c1ccc(C(=O)NC(=S)Nc2ccc(CN3CCCCC3)cc2)cc1 | > 25 µM | > 25 µM | Activity (Vaccinia virus [5]): inactive; Activity (La Crosse virus [3]): inactive; Activity (Vero): Toxic
CNc1ccc(NC(=S)NC(=O)c2ccc(C(C)(C)C)cc2)cc1 | 1.16 µM | 1.45 µM | –
CC(C)(C)c1ccc(C(=N)NC(=S)Nc2ccccc2Cl)cc1 | > 25 µM | > 25 µM | –
CC(C)(C)c1ccc(C(=O)NC(=S)Nc2cccc(NC(=O)c3ccccc3Cl)c2)cc1 | > 25 µM | > 25 µM | –
CC(C)(C)c1ccc(C(=O)NC(=S)Nc2ccc(S(=O)(=O)N3CCCCC3)cc2)cc1 | > 25 µM | > 25 µM | –
CC(C)(C)c1ccc(C(=O)NC(=S)Nc2ccc(Nc3ccncc3)cc2)cc1 | > 25 µM | 7.7 µM | –
CC(C)(C)c1ccc(C(=O)NC(=S)Nc2cc(C(F)(F)F)ccc2Cl)cc1 | 1 µM | 0.6 µM | –
CC(C)(C)c1ccc(C(=O)NC(=S)Nc2ccc(Nc3ccccn3)cc2)cc1 | > 25 µM | > 25 µM | –
COc1cc(NC(=S)NC(=O)c2ccc(C(C)(C)C)cc2)ccc1N | 2.09 µM | 1.69 µM | Activity (Vaccinia virus [5]): inactive; Activity (La Crosse virus [3]): inactive
CN(Cc1ccccc1)S(=O)(=O)c1ccc(NC(=S)NC(=O)c2ccc(C(C)(C)C)cc2)cc1 | > 25 µM | > 25 µM | –
COc1cc(NC(=S)NC(=O)c2ccc(C(C)(C)C)cc2)ccc1NC(=O)c1ccc(N)cc1 | 20 µM | > 25 µM | –
